Laboratory results published in ChEMBL document CHEMBL1127804 (J Med Chem, 1994).

What was measured:
Dihydrofolate reductase [1] = target: T1, Dihydrofolate reductase (Homo sapiens, UniProt P00374); test: Tested for inhibitory concentration against human dihydrofolate reductase(DHFR)
T1 sequence (P00374 whole entry): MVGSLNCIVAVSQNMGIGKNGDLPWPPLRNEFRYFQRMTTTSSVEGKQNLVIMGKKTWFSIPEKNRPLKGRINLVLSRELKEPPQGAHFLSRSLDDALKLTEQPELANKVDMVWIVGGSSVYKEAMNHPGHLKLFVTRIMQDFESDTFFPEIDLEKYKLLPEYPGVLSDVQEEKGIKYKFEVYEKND

SCC-25 = test: Tested for inhibitory concentration against human SCC25 cell line; format: functional, cell-based
In short: (§1)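 SCC VII (murine) or SCC25 (human) squamous carcinoma cells were plated at 2×10^3/well in DME with 10% FBS for 24 h at 37 °C, 5% CO2. Drug was added at 10 concentrations from 0.1 nM to 3 μM for a further 72 h. Growth was read by sulforhodamine B protein stain at 530 nm.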

SCC-7 = test: Tested for inhibitory concentration against SCC-VII murine squamous carcinoma cell line; format: functional, cell-based; conditions: Mus musculus; in short: as §1
CCRF-CEM [2] = test: Tested for inhibitory concentration of cell growth against CCRF-CEM cell lines of human leukemic lymphoblast
CCRF-CEM [3] = test: cells; conditions: Homo sapiens
[4] = Ratio between Ki values of CCRF-CEM and CEM/MTX; format: functional
CCRF-CEM [5] = test: Tested for inhibition of [14C]-DDATHF influx in CEM/MTX cells of human leukemic lymphoblasts; format: functional, cell-based
In short: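 Influx of (6R)-[14C]DDATHF (2 μM) into CEM/MTX cells was measured. Before the assay, cells normally kept in 1 μM MTX were held out of MTX for 3–4 generations. Ki came from Dixon plots and is given as mean ± SE of two to seven separate experiments.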

MCF7 = test: Tested for inhibitory concentration against MCF-7 human breast carcinoma cell line; format: functional, cell-based
In short: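 MCF-7 breast carcinoma cells were grown in replicate 24-well plates in α-MEM with 10% dialyzed FBS plus epithelial growth factor, hydrocortisone and insulin. Cells were exposed for 72 h at 37 °C under 6.5% CO2 and counted electronically with a Coulter counter. IC50 was estimated from semilog plots using averaged data from a single experiment on replicate plates.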

CCRF-CEM [6] = test: Tested for the inhibition of [14C]-DDATHF influx in CCRF-CEM cells of human leukemic lymphoblast; format: functional, cell-based
In short: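 Influx of (6R)-[14C]DDATHF (2 μM) into wild-type CCRF-CEM human leukemic lymphoblasts was measured with the inhibitor present. Ki was calculated from Dixon plots and reported as mean ± SE of two to seven separate experiments.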

CCRF-CEM [7] = test: Tested in vitro for relative activity against CCRF-CEM human Leukemic lymphoblast by using TS as primary target; format: functional
CCRF-CEM [8] = test: Tested in vitro for inhibitory concentration against CCRF-CEM human Leukemic lymphoblast by using TS as primary target; format: functional, cell-based
Dihydrofolate reductase [9] = target: T1, Dihydrofolate reductase; test: rested for inhibitory concentration against human dihydrofolate reductase(DHFR)

Compound | IC50 (Dihydrofolate reductase [1]) | IC50 (SCC-25) | IC50 (SCC-7) | Ki (CCRF-CEM [5]) | IC50 (MCF7) | Ki (CCRF-CEM [6]) | further results
Nc1nc(N)c2nc(CNc3ccc(C(=O)NC(CCCNC(=O)c4ccccc4C(=O)O)C(=O)O)cc3)cnc2n1 (stereo not given) | 12.2 nM | 1 nM | 0.89 nM | 440 nM | 0.7 nM | 650 nM | IC50 (CCRF-CEM [2]): 1.08 nM; IC50 (CCRF-CEM [3]): 110 nM; Ratio [4]: 0.68
CN(Cc1ccc2[nH]c(C=O)nc(=O)c2c1)c1ccc(C(=O)NC(CCC(=O)O)C(=O)O)s1 (stereo not given) |  |  |  |  |  |  | Relative activity (CCRF-CEM [7]): 23; IC50 (CCRF-CEM [8]): 4.7 nM
Nc1nc(N)c2nc(CNc3c(Cl)cc(C(=O)NC(CCCNC(=O)c4ccccc4C(=O)O)C(=O)O)cc3Cl)cnc2n1 (stereo not given) | 10.2 nM | 2.5 nM | 1.6 nM |  |  |  | 
Nc1nc(N)c2nc(CNc3ccc(C(=O)NC(CCNC(=O)c4ccccc4C(=O)O)C(=O)O)cc3)cnc2n1 (stereo not given) | 11.6 nM | 12.9 nM | 19 nM |  | 6 nM |  | 
Nc1nc(N)c2nc(CNc3ccc(C(=O)NC(CCCCNC(=O)c4ccccc4C(=O)O)C(=O)O)cc3)cnc2n1 (stereo not given) |  | 17.9 nM | 4 nM |  | 2 nM |  | IC50 (Dihydrofolate reductase [9]): 11.4 nM
Nc1nc(N)c2nc(CNc3ccc(C(=O)N[C@@H](CCC(=O)O)C(=O)O)cc3)cnc2n1 [AMINOPTERIN] |  | 6.9 nM | 4 nM |  |  |  | 
Nc1nc(=O)c2nc(CNc3ccc(C(=O)N[C@@H](CCC(=O)O)C(=O)O)cc3)cnc2[nH]1 [FOLIC ACID] |  |  |  | 8950 nM |  | 167000 nM | Ratio [4]: 0.054
Nc1nc(=O)c2c([nH]1)NCC(CNc1ccc(C(=O)N[C@@H](CCC(=O)O)C(=O)O)cc1)N2C=O (stereo not given in full) [LEUCOVORIN] |  |  |  | 740 nM |  |  | 
CN(Cc1cnc2nc(N)nc(N)c2n1)c1ccc(C(=O)N[C@@H](CCC(=O)O)C(=O)O)cc1 [METHOTREXATE] |  |  | 5.8 nM | 9740 nM |  | 4480 nM | IC50 (CCRF-CEM [2]): 10.5 nM; IC50 (CCRF-CEM [3]): 2550 nM
COc1cc(NCc2ccc3nc(N)nc(N)c3c2C)cc(OC)c1OC [TRIMETREXATE] |  | 8 nM | 6.3 nM |  |  |  | 
